Results published in ChEMBL document CHEMBL4732230, “Design, synthesis, and biological evaluation of 4-benzoylamino-1H-pyrazole-3-carboxamide derivatives as potent CDK2 inhibitors” (Eur J Med Chem, 2021).

Tests used:
[1] = biological target: Cyclin-dependent kinase 1/cyclin B1 (Homo sapiens, UniProt P06493); type: protein-complex assay
CDK2/Cyclin A2 = CDK2/Cyclin A2 (Homo sapiens, UniProt P24941); assay: Inhibition of CDK2/cyclin A2 (unknown origin) using FAM-labeled peptide and ATP as substrate preincubated for 10 mins followed by substrate addition by mobility shift assay; type: protein-complex assay
A2058 = assay: Antiproliferative activity against human A2058 cells assessed as reduction in cell viability measured after 96 hrs by Celltiter-Glo luminescent assay; type: functional, cell-based; conditions: A2058, 96 h
How it was run: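 Cells in DMEM (A2058, MRC5) or RPMI 1640 (MV4-11), each with 10% fetal bovine serum and 1% penicillin/streptomycin. Cells were plated in 96-well plates and exposed to serially concentrated compound for 96 h, with DMSO as control. Viability was read by CellTiter-Glo luminescence and IC50 derived.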

Cyclin-dependent kinase 1/cyclin B1, sequence (P06493 whole entry): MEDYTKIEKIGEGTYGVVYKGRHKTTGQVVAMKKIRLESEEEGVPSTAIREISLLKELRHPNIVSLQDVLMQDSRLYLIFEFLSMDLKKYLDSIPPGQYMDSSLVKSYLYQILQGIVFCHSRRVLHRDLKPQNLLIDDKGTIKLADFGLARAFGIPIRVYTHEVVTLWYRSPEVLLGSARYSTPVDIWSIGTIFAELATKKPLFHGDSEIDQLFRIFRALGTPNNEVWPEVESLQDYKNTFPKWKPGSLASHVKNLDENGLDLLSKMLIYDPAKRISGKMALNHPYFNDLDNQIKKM
Cyclin-dependent kinase 1/cyclin B1, sequence (P14635 whole entry, further chain): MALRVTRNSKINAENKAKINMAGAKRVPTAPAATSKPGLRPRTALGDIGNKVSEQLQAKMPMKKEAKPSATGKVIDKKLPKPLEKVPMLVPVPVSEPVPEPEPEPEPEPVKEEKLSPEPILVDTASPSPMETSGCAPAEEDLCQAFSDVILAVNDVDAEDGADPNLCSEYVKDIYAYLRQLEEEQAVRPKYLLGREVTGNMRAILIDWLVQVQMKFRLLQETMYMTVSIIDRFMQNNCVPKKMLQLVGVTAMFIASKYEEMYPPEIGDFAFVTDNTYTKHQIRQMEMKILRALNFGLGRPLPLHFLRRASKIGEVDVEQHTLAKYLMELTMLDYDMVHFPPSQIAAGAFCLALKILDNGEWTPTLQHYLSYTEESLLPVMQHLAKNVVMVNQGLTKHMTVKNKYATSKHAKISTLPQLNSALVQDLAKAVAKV

Compound	IC50 [1]	IC50 (CDK2/Cyclin A2)	IC50 (A2058)
Nc1ccc(-c2ccc(F)c(C(=O)Nc3c[nH]nc3C(=O)Nc3ccc(F)cc3)c2F)cn1	1260 nM	120 nM	8540 nM
O=C(NCCCN1CCOCC1)c1ccc(F)c(-c2ccc(F)c(C(=O)Nc3c[nH]nc3C(=O)Nc3ccc(F)cc3)c2F)c1	1300 nM	169 nM	943 nM
Cc1ccc(-c2ccc(F)c(C(=O)Nc3c[nH]nc3C(=O)Nc3ccc(F)cc3)c2F)cn1	1850 nM	164 nM	
Cc1ccc(C(=O)NCCCN2CCOCC2)cc1-c1ccc(F)c(C(=O)Nc2c[nH]nc2C(=O)Nc2ccc(F)cc2)c1F	3690 nM	485 nM	6510 nM

These reach a lower IC50 [1]. Values come first.

IC50 [1]	IC50 (CDK2/Cyclin A2)	Compound	IC50 (A2058)
743 nM	82 nM	CN1CCC(CNC(=O)c2cccc(-c3ccc(F)c(C(=O)Nc4c[nH]nc4C(=O)Nc4ccc(F)cc4)c3F)c2)CC1	3340 nM
723 nM	73 nM	O=C(NCCCN1CCOCC1)c1cccc(-c2ccc(F)c(C(=O)Nc3c[nH]nc3C(=O)Nc3ccc(F)cc3)c2F)c1	650 nM
712 nM	144 nM	COc1ccc(-c2ccc(F)c(C(=O)Nc3c[nH]nc3C(=O)Nc3ccc(F)cc3)c2F)cn1	
496 nM	210 nM	COC(=O)c1cccc(-c2ccc(F)c(C(=O)Nc3c[nH]nc3C(=O)Nc3ccc(F)cc3)c2F)c1	
432 nM	86 nM	O=C(Nc1ccc(F)cc1)c1n[nH]cc1NC(=O)c1c(F)ccc(-c2ccccc2)c1F	2370 nM
